What was measured:
Type in all cases: ADME, organism-based
[1] = system: Cerebellum; assay: Biodistribution in NMRI mouse cerebellum assessed per gram of tissue at 3.7 MBq/mL, iv after 2 mins by gamma counting; conditions: in vivo
In short: (§1)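 Male NMRI mice (30-40 g) anaesthetised with 0.1 mL ip Hypnorm (fentanyl citrate 63 µg/mL, fluanisone 2 mg/mL). Each received 0.1 mL of HPLC-purified 18F tracer, diluted in 0.9% NaCl to 3.7 MBq/mL (ethanol ≤10%, THF ≤0.02%), via tail vein. Killed by decapitation at 2 or 60 min; blood and organs weighed and γ-counted. Background-corrected, expressed as %ID or %ID/g.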

[2] = system: Cerebellum; assay: Biodistribution in NMRI mouse cerebellum at 3.7 MBq/mL, iv after 2 mins by gamma counting; conditions: in vivo; in short: as §1
[3] = system: Liver; assay: Biodistribution in NMRI mouse liver at 3.7 MBq/mL, iv after 2 mins by gamma counting; conditions: in vivo; in short: as §1
[4] = Biodistribution in NMRI mouse cerebrum assessed per gram of tissue at 3.7 MBq/mL, iv after 60 mins by gamma counting; conditions: in vivo, 1 h; in short: as §1
[5] = system: Kidney; assay: Biodistribution in NMRI mouse kidney at 3.7 MBq/mL, iv after 60 mins by gamma counting; conditions: in vivo, 1 h; in short: as §1
[6] = system: Blood; assay: Biodistribution in NMRI mouse blood assessed per gram of tissue at 3.7 MBq/mL, iv after 2 mins by gamma counting; conditions: in vivo; in short: as §1
[7] = system: Heart; assay: Biodistribution in NMRI mouse heart assessed per gram of tissue at 3.7 MBq/mL, iv after 2 mins by gamma counting; conditions: in vivo; in short: as §1
[8] = system: Lung; assay: Biodistribution in NMRI mouse lung at 3.7 MBq/mL, iv after 2 mins by gamma counting; conditions: in vivo
[9] = system: Liver; assay: Biodistribution in NMRI mouse liver assessed per gram of tissue at 3.7 MBq/mL, iv after 2 mins by gamma counting; conditions: in vivo; in short: as §1
[10] = system: Lung; assay: Biodistribution in NMRI mouse lung at 3.7 MBq/mL, iv after 60 mins by gamma counting; conditions: in vivo, 1 h; in short: as §1
[11] = system: Cerebellum; assay: Biodistribution in NMRI mouse cerebellum at 3.7 MBq/mL, iv after 60 mins by gamma counting; conditions: in vivo, 1 h; in short: as §1
[12] = system: Intestine; assay: Biodistribution in NMRI mouse intestine at 3.7 MBq/mL, iv after 60 mins by gamma counting; conditions: in vivo, 1 h; in short: as §1
[13] = system: Heart; assay: Biodistribution in NMRI mouse heart assessed per gram of tissue at 3.7 MBq/mL, iv after 60 mins by gamma counting; conditions: in vivo, 1 h; in short: as §1
[14] = Biodistribution in NMRI mouse cerebrum assessed per gram of tissue at 3.7 MBq/mL, iv after 2 mins by gamma counting; conditions: in vivo; in short: as §1
[15] = system: Blood; assay: Biodistribution in NMRI mouse blood at 3.7 MBq/mL, iv after 60 mins by gamma counting; conditions: in vivo, 1 h; in short: as §1
[16] = system: Intestine; assay: Biodistribution in NMRI mouse intestine at 3.7 MBq/mL, iv after 2 mins by gamma counting; conditions: in vivo; in short: as §1
[17] = system: Cerebellum; assay: Biodistribution in NMRI mouse cerebellum assessed per gram of tissue at 3.7 MBq/mL, iv after 60 mins by gamma counting; conditions: in vivo, 1 h; in short: as §1
[18] = Biodistribution in NMRI mouse spleen/pancreas at 3.7 MBq/mL, iv after 2 mins by gamma counting; conditions: in vivo; in short: as §1
[19] = Biodistribution in NMRI mouse cerebrum at 3.7 MBq/mL, iv after 60 mins by gamma counting; conditions: in vivo, 1 h; in short: as §1
[20] = system: Blood; assay: Biodistribution in NMRI mouse blood at 3.7 MBq/mL, iv after 2 mins by gamma counting; conditions: in vivo; in short: as §1
[21] = Biodistribution in NMRI mouse cerebrum at 3.7 MBq/mL, iv after 2 mins by gamma counting; conditions: in vivo; in short: as §1
[22] = Biodistribution in NMRI mouse urine at 3.7 MBq/mL, iv after 2 mins by gamma counting; conditions: in vivo; in short: as §1
[23] = system: Lung; assay: Biodistribution in NMRI mouse lung assessed per gram of tissue at 3.7 MBq/mL, iv after 60 mins by gamma counting; conditions: in vivo, 1 h; in short: as §1
[24] = Biodistribution in NMRI mouse urine at 3.7 MBq/mL, iv after 60 mins by gamma counting; conditions: in vivo, 1 h; in short: as §1
[25] = system: Kidney; assay: Biodistribution in NMRI mouse kidney assessed per gram of tissue at 3.7 MBq/mL, iv after 2 mins by gamma counting; conditions: in vivo; in short: as §1
[26] = system: Blood; assay: Biodistribution in NMRI mouse blood assessed per gram of tissue at 3.7 MBq/mL, iv after 60 mins by gamma counting; conditions: in vivo, 1 h; in short: as §1
[27] = system: Liver; assay: Biodistribution in NMRI mouse liver assessed per gram of tissue at 3.7 MBq/mL, iv after 60 mins by gamma counting; conditions: in vivo, 1 h; in short: as §1
[28] = system: Stomach; assay: Biodistribution in NMRI mouse stomach at 3.7 MBq/mL, iv after 60 mins by gamma counting; conditions: in vivo, 1 h; in short: as §1
[29] = system: Stomach; assay: Biodistribution in NMRI mouse stomach at 3.7 MBq/mL, iv after 2 mins by gamma counting; conditions: in vivo; in short: as §1
[30] = Biodistribution in NMRI mouse spleen/pancreas assessed per gram of tissue at 3.7 MBq/mL, iv after 60 mins by gamma counting; conditions: in vivo, 1 h; in short: as §1
[31] = system: Liver; assay: Biodistribution in NMRI mouse liver at 3.7 MBq/mL, iv after 60 mins by gamma counting; conditions: in vivo, 1 h; in short: as §1
[32] = system: Heart; assay: Biodistribution in NMRI mouse heart at 3.7 MBq/mL, iv after 2 mins by gamma counting; conditions: in vivo; in short: as §1
[33] = system: Kidney; assay: Biodistribution in NMRI mouse kidney assessed per gram of tissue at 3.7 MBq/mL, iv after 60 mins by gamma counting; conditions: in vivo, 1 h; in short: as §1
[34] = system: Lung; assay: Biodistribution in NMRI mouse lung assessed per gram of tissue at 3.7 MBq/mL, iv after 2 mins by gamma counting; conditions: in vivo; in short: as §1
[35] = Biodistribution in NMRI mouse spleen/pancreas assessed per gram of tissue at 3.7 MBq/mL, iv after 2 mins by gamma counting; conditions: in vivo; in short: as §1
[36] = Biodistribution in NMRI mouse spleen/pancreas at 3.7 MBq/mL, iv after 60 mins by gamma counting; conditions: in vivo, 1 h; in short: as §1
[37] = system: Heart; assay: Biodistribution in NMRI mouse heart at 3.7 MBq/mL, iv after 60 mins by gamma counting; conditions: in vivo, 1 h; in short: as §1
[38] = system: Kidney; assay: Biodistribution in NMRI mouse kidney at 3.7 MBq/mL, iv after 2 mins by gamma counting; conditions: in vivo; in short: as §1

[11CH3]Nc1ccc(-c2nc3ccc(O)cc3s2)cc1 [PITTSBURGH COMPOUND B]
Drug uptake [1]: 1.6 % ID/g | Drug uptake [2]: 0.17 %ID | Drug uptake [3]: 15.6 %ID | Drug uptake [4]: 0.6 % ID/g | Drug uptake [5]: 4.8 %ID | Drug uptake [6]: 3.1 % ID/g | Drug uptake [7]: 4.2 % ID/g | Drug uptake [8]: 0.9 %ID | Drug uptake [9]: 7.9 % ID/g | Drug uptake [10]: 0.3 %ID | Drug uptake [11]: 0.03 %ID | Drug uptake [12]: 42.5 %ID | Drug uptake [13]: 2.1 % ID/g | Drug uptake [14]: 3.6 % ID/g | Drug uptake [15]: 2.7 %ID | Drug uptake [16]: 12 %ID | Drug uptake [17]: 0.31 % ID/g | Drug uptake [18]: 0.6 %ID | Drug uptake [19]: 0.18 %ID | Drug uptake [20]: 7.9 %ID | Drug uptake [21]: 1.08 %ID | Drug uptake [22]: 0.2 %ID | Drug uptake [23]: 1.3 % ID/g | Drug uptake [24]: 24.4 %ID | Drug uptake [25]: 19.9 % ID/g | Drug uptake [26]: 1.1 % ID/g | Drug uptake [27]: 5 % ID/g | Drug uptake [28]: 0.3 %ID | Drug uptake [29]: 1.1 %ID | Drug uptake [30]: 0.7 % ID/g | Drug uptake [31]: 9.8 %ID | Drug uptake [32]: 0.6 %ID | Drug uptake [33]: 9.1 % ID/g | Drug uptake [34]: 3.6 % ID/g | Drug uptake [35]: 4.7 % ID/g | Drug uptake [36]: 0.1 %ID | Drug uptake [37]: 0.3 %ID | Drug uptake [38]: 10.3 %ID

Source: ChEMBL document CHEMBL1140929, “Synthesis and evaluation of 18F-labeled 2-phenylbenzothiazoles as positron emission tomography imaging agents for amyloid plaques in Alzheimer's disease” (J Med Chem, 2009)
